{"data": "Published values collected from several papers", "read-out": "enzyme activity", "ABL1": "Tyrosine-protein kinase ABL1 (ABL1, Homo sapiens, UniProt P00519)", "note": "Lines come from different studies, so protocols differ."}
{"SMILES": "CCCOc1ccc(OC)c(F)c1C(=O)c1ccc(C(=O)N[C@@H]2CNC[C@H]2NC(=O)c2ccc3[nH]ncc3c2)cc1", "target": "ABL1", "action": "inhibitor", "concentration": "10 µM", "remaining activity": "80%"}
{"SMILES": "CCN(CC)c1ccc(C2=NNC(=O)CC2C)cc1[N+](=O)[O-] (stereo not drawn)", "target": "ABL1", "action": "inhibitor", "concentration": "10 µM", "remaining activity": "87%"}
{"SMILES": "CC(C)(C)c1nc2c(s1)c1nc(N)ncc1c1ccc(NS(=O)(=O)c3c(F)cccc3F)c(F)c12", "target": "ABL1", "action": "inhibitor", "method": "radiometric", "concentration": "1 µM", "remaining activity": "93%"}
{"SMILES": "COc1cc(Nc2cnc(C#N)c(O[C@H](C)CN(C)C)n2)ncc1-c1cnn(C)c1", "target": "ABL1", "action": "inhibitor", "method": "radiometric", "concentration": "10 µM", "remaining activity": "58%"}
{"SMILES": "Cc1cnc(NC2CCOCC2)nc1-n1cnc(C(=O)NC(CN)c2cc(F)cc(Cl)c2)c1 (stereo not drawn)", "target": "ABL1", "action": "inhibitor", "method": "radiometric", "concentration": "1 µM", "remaining activity": "103%"}
{"SMILES": "COc1cc(Cl)c(C(=O)N[C@@H](CN[C@H]2CC[C@@H](N)CC2)Cc2ccc(C#N)cc2)cc1-c1ccc(CN[C@H](C)c2ccc(C)cc2)o1", "target": "ABL1", "action": "inhibitor", "concentration": "1 µM", "remaining activity": "96%"}
{"SMILES": "O=C(Nc1cnn(-c2csc(C(=O)NC3COC3)c2)c1)Nc1ccccc1Cl", "target": "ABL1", "action": "inhibitor", "concentration": "5 µM", "remaining activity": "83.4%"}
{"SMILES": "Cc1ccc(NC(=O)c2ccc(C)c(C(F)(F)F)c2)cc1C#Cc1nn(C2CCC(O)CC2)c2ncnc(N)c12 (stereo not drawn)", "target": "Tyrosine-protein kinase ABL1 (ABL1, Homo sapiens, UniProt P00519, Q252H)", "concentration": "10 µM", "remaining activity": "2%"}
{"SMILES": "Cc1[nH]c(/C=C2\\C(=O)Nc3ccc(F)cc32)c(C)c1C(=O)N[C@H]1CCN(C(=O)N(C)C)C1", "target": "ABL1", "action": "inhibitor", "concentration": "1 µM", "remaining activity": "107%"}
